Measured values pooled from the literature.
Protocols differ between the studies behind these lines.
Target: Protein-tyrosine kinase 6 (PTK6, Homo sapiens, UniProt Q13882)

`COc1cc2ncnc(Nc3ccc(Oc4ccccc4)c(C)c3C)c2cc1OC` has an inhibition of 93% (enzyme activity; inhibitor; 1 µM).
For `CN(C)C1CCN(CC#Cc2nn(C3CCCC3)c3nc(NCc4ccccc4)ncc23)C1` (stereo not drawn), the inhibition was 1% (enzyme activity; inhibitor; FRET; 1 µM).
For `CNC(=O)c1cc2c(Oc3ccc(NC(=O)C4(C(=O)Nc5ccc(F)cc5)CC4)cc3)ccnc2cc1OC`, the inhibition was 98% (enzyme activity; inhibitor; radiometric; 1 µM).
`CS(=O)(=O)c1cc(C2(NC(=O)c3cncc4c3cnn4-c3ccc(F)cc3)CC2)ccn1` gave a remaining binding of 80% (cell-free assay; competition with immobilised ligand; 1 µM).
`Nc1ncnc2occ(-c3ccc(NC(=O)Nc4cc(C(F)(F)F)ccc4F)cc3)c12` has a remaining signal of 20% (cell-free assay; inhibitor; 20 µM).
`Cc1nc(Cc2cccc(C(F)(F)F)c2)sc1-c1ccc(C(N)=O)nc1` gave a remaining binding of 100% (cell-free assay; competition with immobilised ligand; 1 µM).
`FC(F)(F)Oc1cccc(-c2cnc3ccc(-c4ccncc4)nn23)c1` has an activity vs control of 72% (enzyme activity; inhibitor; radiometric; 1 µM).
`CCC(=O)N[C@H]1CC[C@@H](C(=O)N(C)c2ccc(-c3nc4ccccc4o3)cc2)C1` gave a remaining binding of 100% (cell-free assay; competition with immobilised ligand; 1 µM).
For `COc1cc(/C=C/C(=O)CC(=O)/C=C/c2ccc(O)c(OC)c2)ccc1O`, the activity vs control was 85% (enzyme activity; inhibitor; 1 µM).
The remaining signal of `N#CCCc1ccc2c(c1)-c1[nH]c3ccc([N+](=O)[O-])cc3c1CC(=O)N2` is reported as 94.6% (cell-free assay; 0.5 µM).
`CN(c1ccnc(CNc2nc(Nc3ccc4c(c3)CC(=O)N4)ncc2C(F)(F)F)n1)S(C)(=O)=O` has a remaining binding of 100% (cell-free assay; competition with immobilised ligand; 1 µM).
`COc1cc(Nc2cnc(C#N)c(O[C@H](C)CN(C)C)n2)ncc1-c1cnn(C)c1` gave a remaining activity of 91% (enzyme activity; inhibitor; radiometric; 10 µM).
`O=C(Nc1cnn(-c2csc(C(=O)NC3COC3)c2)c1)Nc1c(F)cccc1Cl` has a remaining activity of 85.7% (enzyme activity; inhibitor; 5 µM).
The inhibition of `C=CC(=O)Nc1cc(Nc2nccc(Nc3cc(Cl)c(F)cc3C(C)(C)O)n2)c(OC)cc1N1CC[C@@H](N(C)C)C1` is reported as 63% (enzyme activity; inhibitor; 1 µM).
For `O=C(O)[C@@H]1[C@@H](Cn2nnc3ccccc3c2=O)CC[C@H]1C(=O)c1ccc(OCCC2CCOCC2)cc1`, the remaining binding was 99% (cell-free assay; competition with immobilised ligand; 1 µM).
`Cc1ccc(C(=O)Nc2ccc(CN3CCN(C)CC3)c(C(F)(F)F)c2)cc1C#Cc1cnc2cccnn12` gave a remaining activity of 95% (enzyme activity; inhibitor; 23.5 nM).
`CC(C)(C)c1nc(-c2cccc(NS(=O)(=O)c3c(F)cccc3F)c2F)c(-c2ccnc(N)n2)s1` has a remaining activity of 26% (enzyme activity; inhibitor; radiometric; 1 µM).
For `Cc1cnc(NC2CCOCC2)nc1-n1cnc(C(=O)NC(CN)c2cc(F)cc(Cl)c2)c1` (stereo not drawn), the remaining activity was 127% (enzyme activity; inhibitor; radiometric; 1 µM).
The inhibition of `CCN(CC)CCNC(=O)c1c(C)[nH]c(/C=C2\C(=O)Nc3ccc(F)cc32)c1C` is reported as 74% (enzyme activity; inhibitor; 10 µM).
`CS(=O)(=O)CCNCc1ccc(-c2ccc3ncnc(Nc4ccc(OCc5cccc(F)c5)c(Cl)c4)c3c2)o1` gave a remaining signal of 103% (cell-free assay; 0.5 µM).
`CNC(=O)c1cc(Oc2ccc(NC(=O)Nc3ccc(Cl)c(C(F)(F)F)c3)cc2)ccn1` has an inhibition of -3% (enzyme activity; inhibitor; 0.3 µM).
With `CCCOc1ccc([C@@H]2[C@@H](C(=O)O)[C@H](c3ccc4c(c3)OCO4)CN2CC(=O)Nc2c(CC)cccc2CC)cc1` the remaining binding was 83% (cell-free assay; competition with immobilised ligand; 1 µM).
`COc1cc2nccc(Oc3ccc(NC(=O)c4c5n(n(-c6ccc(F)cc6)c4=O)CCCC5)cc3)c2cc1OC` gave an inhibition of 37% (enzyme activity; inhibitor; 0.1 µM).
`O=C(N1CCS(=O)(=O)CC1)N1C[C@H](c2ccc(OC(F)(F)F)cc2)C[C@H](c2nc(C3CC3)no2)C1` has a remaining binding of 100% (cell-free assay; competition with immobilised ligand; 1 µM).
The remaining activity of `CCN(CC)c1ccc(C2=NNC(=O)CC2C)cc1[N+](=O)[O-]` (stereo not drawn) is reported as 105% (enzyme activity; inhibitor; 10 µM).
`CS(=O)(=O)N1CCCC(NC(=O)[C@H](CCC2CCCCC2)NC(=O)c2ccc(CNc3ncnc4c3nnn4-c3ccccc3)cc2)C1` (stereo partly drawn) gave a remaining binding of 76% (cell-free assay; competition with immobilised ligand; 0.1 µM).
For `Cc1ccc(Nc2nccc(N(C)c3ccc4c(C)n(C)nc4c3)n2)cc1S(N)(=O)=O`, the inhibition was 88% (enzyme activity; inhibitor; 10 µM).
